# Bioassay records (PubChem BioAssay)
# ROMK primary = modulates human ROMK potassium channel activity. P48048. Tet-inducible ROMK, thallium flux fluorescence; actives lie on both sides. B-score at 10 µM. 2% of 130,000 active. AID 1918;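 active = signal ratio slope over the read window, or its plate-corrected B-score, at least 3 SD from the plate mean, either direction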;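 note: B-score of the F/F0 ratio slope over 7 to 12 s after thallium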
# Target sequence (P48048 whole entry, looked up): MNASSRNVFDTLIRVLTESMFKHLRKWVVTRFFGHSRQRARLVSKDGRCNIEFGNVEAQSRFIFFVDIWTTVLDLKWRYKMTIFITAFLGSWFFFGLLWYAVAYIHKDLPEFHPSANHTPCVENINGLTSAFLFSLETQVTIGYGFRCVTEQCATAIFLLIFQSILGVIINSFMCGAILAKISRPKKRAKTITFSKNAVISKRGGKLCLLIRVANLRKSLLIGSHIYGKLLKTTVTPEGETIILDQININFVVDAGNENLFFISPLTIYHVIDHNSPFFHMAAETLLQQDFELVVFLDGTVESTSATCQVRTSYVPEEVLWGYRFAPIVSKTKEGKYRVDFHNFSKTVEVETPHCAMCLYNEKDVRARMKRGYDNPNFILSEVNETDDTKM
# Calb biofilm kill = mixture kills Candida albicans biofilm cells; 0.02% of 120,000 active; inhibition, % at 7.6 µM; C. albicans biofilm persisters + clotrimazole, fluorescence viability; primary screen in compound mixtures of four per well;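 note: compounds exposed to preformed 24 h biofilms for 48 h; 0% = untreated biofilm control and 100% = clotrimazole plus chlorhexidine kill blank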
#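 Test system: C. albicans biofilms. Buffer or medium: RPMI/MOPS medium, pH 7.0. Timing: 48 h compound exposure at 37 °C. Technique: Alamar Blue fluorescence. Evaluation: percent inhibition of biofilm viability.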
# Pf gamet viab = inhibitors of late stage P. falciparum gametocyte viability; P. falciparum stage V gametocytes, ATP luminescence, 24 h; inhibition, % at 10.9 µM; 0.065% of 150,000 active;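 active = inhibition above the mean plus 3 SD of compounds within the control limits, set per campaign, cut at about 38% in these data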;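 note: 0% = DMSO wells and 100% = medium only without gametocytes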
# ROMK retest = confirmation of human ROMK potassium channel modulators | shares compounds with ROMK primary | ROMK thallium flux, fluorescence ratio; stronger effect = lower value | normalized thallium flux (F/F0 slope) at 10 µM | 54% of 3,000 active | AID 1917;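 active = Flux at 10 µM at least 3 SD below or above vehicle control mean in one or both replicates; inconclusive = no clear call, values can overlap the other calls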
# * hit, by the source's call; ? = inconclusive; / = not tested or not shown. Only a selection was taken, and hits are over-represented in it overall.
SMILES,ROMK primary,Calb biofilm kill,Pf gamet viab,ROMK retest
CSc1ccc(/C=C(/NC(=O)c2ccc(C)cc2)C(=O)Nc2cccc(C)c2)cc1,0.45,12,6,/
Cc1ccc(OCC(=O)Nc2ccc(O)c(-c3nc4ccccc4o3)c2)cc1,/,/,12,/
CCCCCCc1ccc(-c2ncc(N)cn2)cc1,-4.3*,/,-14,0.081
CCc1ccccc1-n1c(SCC(=O)NC)nnc1-c1ccco1,/,/,11,/
CCCN1C(=O)c2cc(C(=O)Nc3ccc(OC)cc3OC)ccc2C1Nc1ccc(OC)cc1OC (stereo not drawn),-3.7*,12,/,?
FC(F)(F)c1cccc(Cn2nnnc2-c2cccc(C(F)(F)F)c2)c1,-2.5,/,/,/
CCn1ncc(C2=NOC(C(=O)NCc3ccc(OC)cc3)C2)c1C (stereo not drawn),/,/,9,/
Cc1cccc(NC(=S)N2CCN(c3ccccc3F)CC2)c1C,/,/,13,/
O=C(CC1NCCNC1=O)Nc1cccc([N+](=O)[O-])c1 (stereo not drawn),-0.9,20,/,/
CCOC(=O)c1nnn(CC(=O)N2N=C(c3ccc(Cl)cc3)CC2c2ccccc2)c1C(=O)OCC (stereo not drawn),-1.4,11,/,/
O=C(OCC(=O)N1CCc2ccccc21)c1ccccn1,0.7,9,-2,/
Cc1sc2nc(C3CC3)nc(SCC(=O)N3CCCc4ccccc43)c2c1C,-0.059,9,-11,/
CCOc1ccc(S(=O)(=O)NCc2ccc3c(c2)OCO3)cc1,/,/,3,/
CCCCCCCSc1nnc(N)s1,/,18,-53,/
CCCC(=O)Nc1nc(C)c(-c2csc(Nc3ccccc3C)n2)s1,-15*,/,/,?
COc1ccc(CN2CCCCC2C)c(C)c1C (stereo not drawn),/,/,12,/
CCC1Oc2ccc(C)cc2N(CC(=O)N2CCCC2)C1=O (stereo not drawn),/,/,-16,/
CCn1c(=O)c([N+](=O)[O-])c(Cl)c2ccccc21,-4.9*,10,/,0.046*
CC(=O)Nc1ccc(S(=O)(=O)N(CCCN2CCOCC2)Cc2cccs2)cc1,0.39,-8,/,/
COc1ccc(NC(=O)Cn2c(NCC(C)O)nc3ccccc32)cc1Cl (stereo not drawn),-0.28,10,-12,/
CCN1C(=O)[C@H]2[C@@H](c3ccc(-c4ccccc4)cc3)N[C@@](CC(C)C)(C(=O)OC)[C@H]2C1=O,/,/,10,/
O=C(COC(=O)/C=C/c1ccc(S(=O)(=O)N2CCOCC2)cc1)NCc1ccc(F)cc1,5*,9,-15,0.09
O=C(/C=C/c1cccs1)c1ccc(N2CCOCC2)cc1,2.5*,4,7,0.076
Cc1ccc(-c2csc(NC(=O)C[n+]3cc(-c4ccc(C)cc4)n4c3CCC4)n2)cc1,/,9,-7,/
COc1ccccc1N1CCN(CCCCCCOc2ccc(F)cc2)CC1,-4.5*,4,15,0.038*
SMILES,ROMK primary,Calb biofilm kill,Pf gamet viab,ROMK retest
CC(NCCC(c1ccccc1)c1ccccc1)c1ccccc1 (stereo not drawn),-6.2*,9,/,0.046*
Cc1ccc(-c2cc(C(F)F)n3ncc(C(=O)NN4CCCCC4)c3n2)cc1,0.22,8,20,/
C=CCNC(=O)C1CCN(c2cnccn2)CC1,-0.013,1,-7,/
CC(NC1CCCC1)c1ccccc1 (stereo not drawn),0.48,21,-15,/
CCOC(=O)c1cnc(-n2nc(C)cc2C)nc1NC,/,/,-24,/
Cc1ccnc(NC(=O)CCC(=O)N(CC(=O)NC(C)(C)C)c2ccc(F)c(Cl)c2)c1,-0.21,23,15,/
COc1ccc(S(=O)(=O)Nc2cc(C)ccc2OC)cc1C,/,/,-3,/
CCC1C(=O)N=C(SCC(=O)Nc2nc3ccccc3s2)NC1=O (stereo not drawn),-0.32,16,-16,/
O=C(Nc1ccccc1)Nc1ncc([N+](=O)[O-])s1,-1.8,16,/,0.064*
O=C(O)c1cc(N2N=C(C(F)(F)F)/C(=C/C=C/c3ccco3)C2=O)ccc1Cl,-5.3*,20,-44,0.049*
CC(=O)N1CCc2cc(S(=O)(=O)NCCC(=O)N3CCN(Cc4ccccc4)CC3)ccc21,/,/,1,/
O=Nc1c(O)n(Cc2ccccc2)c2ccccc12,/,22,24,/
c1ccc(Cc2nnc(N3CCCCC3)c3ccccc23)cc1,-2.2*,4,21,0.067*
O=C(N/N=C/C(Br)=C/c1ccccc1)c1cnccn1,1.1,11,20,/
CCCCc1ccc(S(=O)(=O)Nc2nnc(C)s2)cc1,/,/,5,/
C[C@@H]1CC=C[C@H]2[C@H]1C(=O)N(Cc1ccccc1)[C@H]2c1ccc(/C=C/c2ccccc2)cc1F,/,18,/,/
CSc1ncccc1C(=O)OCC(=O)NC(C)C,-0.36,18,-4,/
CCOc1ccc2nc(SC3CC(=O)N(c4ccc(OC)cc4OC)C3=O)sc2c1 (stereo not drawn),1.2,17,-1,/
C#CC(C)OC(=O)Nc1cnccc1C(F)(F)F (stereo not drawn),/,5,-40,/
O=[N+]([O-])C1=CC=C2C(=NC3(CCCCC3)N2O)C1=NC1CCCCC1,-0.25,/,/,/
O=C(CSc1nnc(Cn2c(=O)sc3ccccc32)n1CCc1ccccc1)N1CCCC1,/,/,/,0.078
Cc1ccc(C)c(N(C)C(=O)c2cc3c(=O)[nH]c4ccc(C)cc4c3s2)c1,-0.64,12,-17,/
Cn1c(=O)c([N+](=O)[O-])c(-n2ccnc2)c2ccccc21,-8.3*,5,-1,0.048*
CN(C)/N=C/c1c(O)ccc2ccccc12,-0.23,/,/,/
COc1ccccc1-c1cc(C(F)(F)F)nc(S(=O)(=O)CCCC(=O)N2CCOCC2)n1,-3.4*,/,2,?
SMILES,ROMK primary,Calb biofilm kill,Pf gamet viab,ROMK retest
O=C(COC(=O)c1ccc(NS(=O)(=O)c2cccs2)cc1O)Nc1nc2ccccc2s1,-0.11,7,-8,/
COc1ccc(S(=O)(=O)Nc2cccc(NC(C)=O)c2)cc1,0.0058,/,2,/
CCN(c1ccccc1)S(=O)(=O)c1ccc(OC)c(NC(=O)CNCCc2ccccc2)c1,-6.6*,6,-25,0.05*
Cc1ccc(C(C[N+](=O)[O-])n2nc(C)cc2C)cc1 (stereo not drawn),-2.4,/,/,0.059*
CC(=O)SCCC(=O)N1C(C)CCCC1C(=O)O (stereo not drawn),/,/,3,/
CC1CCCCN1CCNC(=O)c1ccc2c(=O)n(CCc3ccccc3)c(=O)[nH]c2c1 (stereo not drawn),-0.19,/,-14,/
Cc1ccc2cc3c(=O)n(C)cc(C=O)c3nc2c1,/,/,-5,/
O=C1NC(c2ccc3c(c2)OCO3)Nc2ccccc21 (stereo not drawn),2.2*,/,14,0.085
O=C(COC(=O)c1cc(S(=O)(=O)NCc2ccccc2)ccc1O)c1cc2ccccc2o1,/,23,9,/
CC1CCCN(C(=O)CN2CCC(c3nc4ccc(Cl)cc4[nH]3)CC2)C1 (stereo not drawn),/,24,4,/
CC(=O)Nc1cccc(C(=O)/C=C/c2ccc(F)cc2)c1,-3.7*,16,/,0.053*
Cc1ccccc1Nc1nc(N)nc(COC(=O)c2cccc(S(=O)(=O)N(C)C)c2)n1,0.017,15,13,/
COc1ccccc1-c1cc(-c2cc(Cl)ccc2O)n[nH]1,2.5,/,3,?
O=C(Cc1ccccc1)Nc1ccc(N2CCOCC2)cc1,-2*,0,12,0.074
CCS(=O)CC(=O)Nc1c(-c2ccccc2)oc2ccccc2c1=O (stereo not drawn),-0.53,16,12,/
